In brackets after ≈: the same amount, converted by molar mass.
Assays:
[1] = Cytotoxicity against human ChaGo cells after 3 days by MTT assay; assay type: functional, cell-based; conditions: 72 h
In short: (§1)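 Cells grown in RPMI-1640 with 25 mM HEPES, 0.25% (w/v) sodium bicarbonate, 5% (v/v) FBS and 100 µg/mL kanamycin. Freshly trypsinized cells were seeded at 5000 per well and given compound from DMSO-diluted stock. After three days, attached cells were MTT-stained, bound dye was solubilized and absorbance read at 540 nm. IC50 = 50% growth inhibition, averaged over at least six independent determinations.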

[2] = Cytotoxicity against human KATO III cells after 3 days by MTT assay; assay type: functional, cell-based, KATO III cell; conditions: 72 h; in short: as §1
BT-474 = experiment: Cytotoxicity against human BT474 cells after 3 days by MTT assay; assay type: functional, cell-based; conditions: BT-474, 72 h; in short: as §1
SW-620 = experiment: Cytotoxicity against human SW620 cells after 3 days by MTT assay; assay type: functional, cell-based; conditions: SW-620, 72 h; in short: as §1
HepG2 = experiment: Cytotoxicity against human HepG2 cells after 3 days by MTT assay; assay type: functional, cell-based; conditions: HepG2, 72 h; in short: as §1

Compound	IC50 [1] [µg/mL]	IC50 [2] [µg/mL]	IC50 (BT-474) [µg/mL]	IC50 (SW-620) [µg/mL]	IC50 (HepG2) [µg/mL]
C=C1C(=O)O[C@@H]2[C@H](O)[C@@H]3[C@]4(CC[C@]5(C)[C@@H]([C@H](C)Cc6cc(C)co6)CC[C@@]35C)C[C@]4(CCC(=O)OC)[C@H]12 [GARDENOIN C]	4.4 (≈ 8.62 µM)	> 5	> 5	2.5 (≈ 4.9 µM)	2.8 (≈ 5.48 µM)
C=C1C(=O)O[C@@H]2C[C@@H]3[C@]4(CC[C@]5(C)[C@@H]([C@H](C)Cc6cc(C)co6)CC[C@@]35C)C[C@]4(CCC(=O)O)[C@H]12 [GARDENOIN A]	1.6 (≈ 3.33 µM)	> 5	> 5	> 5	4.5 (≈ 9.36 µM)
C=C(CO)[C@@H]1CC[C@@H]2[C@]3(CC[C@]4(C)[C@@H]([C@H](C)CC=CC(C)(C)O)CC[C@@]24C)C[C@]13CCC(=O)O	> 5	> 5	> 5	> 5	> 5
C=C1C(=O)O[C@@H]2C[C@@H]3[C@]4(CC[C@]5(C)[C@@H]([C@H](C)Cc6cc(C)co6)CC[C@@]35C)C[C@]4(CCC(=O)OC)[C@H]12 [GARDENOIN B]	> 5	> 5	> 5	> 5	> 5
